# KCNK3 inh: human KCNK3 channel inhibition, primary screen; O14649; CHO-KCNK3 thallium flux, FluxOR fluorescence; active compounds read low; B-score at 10 µM; 340,000 tested, 0.84% active;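 active means B-score under library mean minus 4 SD, starting fluorescence ratio at most library mean plus 5 SD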;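 further: more negative B-score means stronger inhibition of thallium flux through KCNK3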
# KCNQ1 pot: potentiates or activates the human KCNQ1 potassium channel; P51787; CHO-K1 KCNQ1, thallium flux FluxOR fluorescence; active compounds read high; B-score at 10 µM; 310,000 tested, 0.35% active; AID 2648;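 active means fluorescence ratio B-score, a plate-corrected score, at least three library SD, with initial intensity B-score within 5 SD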
#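 Test system: CHO-K1 cells stably expressing KCNQ1 / Medium: assay buffer / Also added: depolarizing K+/Tl+ stimulus, K2SO4 and Tl2SO4 each 12.5 mM in 5x stock / Incubation: 90 min dye loading and 20 min compound exposure, both at room temperature / Signal: thallium influx via FluxOR fluorescence, kinetic imaging / Evaluation: B score of baseline-normalized fluorescence ratio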
# KCNQ1 inh: blocks the human KCNQ1 potassium channel; P51787; CHO-K1 KCNQ1, FluxOR thallium flux fluorescence; active compounds read high; B-score at 10 µM; 310,000 tested, 1.3% active; AID 2642;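 active means compounds whose thallium flux B-score, printed positive for inhibition, exceeds three library SD while starting fluorescence stays within three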;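 further: channel opened by potassium depolarization with thallium stimulus after 20 min compound exposure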
# hERG protect: shields human hERG channel from block by proarrhythmic agents | Q12809 | 310,000 tested, 0.51% active | activation (rescue from dofetilide block), less the hit threshold, % at 10 µM | CHO-hERG, FluxOR thallium flux, dofetilide IC70 present;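 active means activation above the mean of controls blocked by dofetilide plus 5 SD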;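 further: thallium influx through hERG after potassium depolarization seen as dye fluorescence rise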
# KCNK9 inh: inhibitors of human KCNK9 two-pore domain potassium channel. B-score at 10 µM. 310,000 tested, 1.2% active. HEK293 KCNK9, FluxOR thallium flux fluorescence; active compounds read low;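 active means ratio B-score over 3 SD below the library mean, with starting fluorescence within 5 SD of its mean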;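 further: negative B-score means less thallium flux so channel inhibition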
# Target sequence (Q9NPC2 whole entry, looked up, the tested form may be a part): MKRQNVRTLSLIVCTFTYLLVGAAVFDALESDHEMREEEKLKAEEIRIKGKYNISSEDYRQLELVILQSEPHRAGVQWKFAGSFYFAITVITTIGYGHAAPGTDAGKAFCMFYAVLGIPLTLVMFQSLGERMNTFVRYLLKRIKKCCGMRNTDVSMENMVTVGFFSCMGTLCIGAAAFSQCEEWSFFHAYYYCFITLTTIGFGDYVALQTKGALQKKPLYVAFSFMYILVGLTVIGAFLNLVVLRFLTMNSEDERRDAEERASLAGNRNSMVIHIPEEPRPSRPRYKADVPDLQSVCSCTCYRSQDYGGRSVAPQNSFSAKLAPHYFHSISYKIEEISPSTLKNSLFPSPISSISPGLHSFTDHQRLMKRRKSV
# * marks the source's active call; other numbers are inactive results; i = inactive; / = no result shown. This is a sample that favours compounds with a hit; in the whole collection about 3.1% have one here.
SMILES,KCNK3 inh,KCNQ1 pot,KCNQ1 inh,hERG protect,KCNK9 inh
CCOc1c(OC(C)=O)ccc(/C=C2\N=C(SCC)SC2=O)c1[N+](=O)[O-],i,i,9*,-25,i
CON/C=N/C(=S)Nc1ncc(C(F)(F)F)cc1Cl,i,51*,i,15*,i
CCn1c(-c2cc(-c3ccc(OC(C)C)cc3)nc3ccccc23)n[nH]c1=S,i,i,6*,-20,i
O=C(COc1ccc(Br)cc1)NNC(=O)c1cc(S(=O)(=O)N2CCOCC2)ccc1Cl,i,/,/,/,/
Cc1ccc(NC(=O)C2CCN(S(=O)(=O)c3ccc4c(c3)NC(=O)C(C)S4)CC2)c(Cl)c1 (stereo not drawn),i,i,i,-6,i
O=C(NC(=S)Nc1ccccc1Cl)c1csnn1,i,i,i,60*,i
Cc1ccc(/C=N/Nc2ncc(Cl)cc2Cl)s1,i,i,7*,-23,i
O=C(CSc1ccccc1)N1CCc2ccccc21,i,i,i,-7,i
COC(=O)c1ccc(NC(=S)NC(=O)c2cc(-c3ccccc3)nc3ccccc23)cc1,i,29*,i,6.2*,i
CC(C)c1ccccc1OCC(=O)Nc1ccc2[nH]ncc2c1,i,i,i,-6,i
Cc1cc2ccccn2c1C(=S)NC(=O)c1ccccc1,i,26*,i,34*,i
CC12CCC(=O)N1C(C(=O)OCc1c(Cl)cccc1Cl)CS2 (stereo not drawn),i,i,i,-4,i
CCCCOC(=O)c1cc(C)nc2ccc(Br)cc12,i,i,i,6.5*,i
Cc1cc(NC(=O)CSCC(=O)Nc2nc3ccccc3[nH]2)no1,i,i,i,-3,i
CCOC(=O)C1=CC[C@@H](c2cc3cc(OC)ccc3n2C)N(S(=O)(=O)c2ccc(C)cc2)[C@H]1C(=O)OCC,i,/,/,/,/
O=C(O)CCC(=O)Nc1ccc(SSc2ccc(NC(=O)CCC(=O)O)cc2)cc1,i,i,i,-3,i
CCOc1ccc(/C=C2\CCCc3c2nc2ccccc2c3C(=O)O)cc1OC,i,i,19*,-52,i
CCc1cccc(CC)c1NC(=O)COC(=O)C1(c2ccc(Cl)cc2)CCCC1,i,i,i,-12,-7.1*
Cc1ccccc1OCC(=O)NC(=S)Nc1ccc(Br)c(C)n1,i,i,i,-4,i
FC(F)(F)c1cc(-c2cccs2)nc2cc(-c3cccs3)nn12,i,i,6*,-1,i
O=C(NCc1ccccc1)c1ccc(S(=O)(=O)N2CCCC2)cc1,i,i,i,-8,i
O=C(NCc1ccc(F)cc1)c1cc2c(s1)CS(=O)(=O)C2,i,i,i,-12,i
C=CCN(Cc1cccs1)C(=O)COc1ccc2c(c1)OCO2,i,/,/,/,/
CCOc1cc(Cl)c(S(=O)(=O)NCc2cccnc2)cc1Cl,i,i,i,0,i
CC(C)Cn1c(N)c(C(=O)COC(=O)c2c(O)c(Cl)cc(Cl)c2Cl)c(=O)n(C)c1=O,-10*,/,/,/,/
SMILES,KCNK3 inh,KCNQ1 pot,KCNQ1 inh,hERG protect,KCNK9 inh
COc1ccc(Cl)cc1C(=O)NCCN(C)C,i,i,i,6.8*,i
COc1ccc(CN(C(=O)c2nsc(Cl)c2Cl)C(C(=O)NC2CCCC2)c2ccc(C)cc2)cc1 (stereo not drawn),i,i,11*,-18,i
Cc1ccc(C)c(S(=O)(=O)N2CCN(C(=O)CCC(=O)NCc3ccc(Cl)cc3Cl)CC2)c1,i,/,/,/,/
C=CCn1c(O)c(N=NC(=S)Nc2ccccc2C)c2cc(S(=O)(=O)N3CCOCC3)ccc21,i,9*,i,-2,i
Cc1ccc(S(=O)(=O)Nc2c(C)[nH]c(=O)[nH]c2=O)cc1C,i,i,i,5.0*,i
CN(C)c1ccc(N2C(=O)CSC2=S)cc1,i,i,i,6.8*,i
COC(=O)c1ccc(C(C(=O)NC2CCCCC2)N(C(=O)Cc2cccs2)C2CC2)cc1 (stereo not drawn),i,i,6*,-6,i
Cc1nc(N2CCC(C)CC2)c2c(C)c(C(=O)Nc3ccc(C(F)(F)F)cc3)sc2n1,i,i,10*,0,i
CC(C)CCOc1ccc(-c2c(=O)n(OCc3ccc([N+](=O)[O-])cc3)c3ccccc3[n+]2[O-])cc1,i,i,i,-3,-6.6*
O=[N+]([O-])c1cccc(-c2cc3ccccc3[nH]2)c1,i,i,i,-16,i
CC(=O)c1ccc(OCCCC(=O)Nc2cc(S(=O)(=O)N(C)C)ccc2C)cc1,i,i,i,-3,i
CC(C)CC(COCc1ccc(C(F)(F)F)cc1)N1CCN(C(=O)c2ccc(C(F)(F)F)cc2)CCC1=O (stereo not drawn),i,i,i,-4,-7.1*
CCN(CC)c1nc2c(c(=O)n(C)c(=O)n2C)n1CC(=O)c1ccccc1,i,i,i,-7,i
Cc1cccc(OCCCOc2cccc3cccnc23)c1C,i,i,i,-7,i
COc1ccc(CNC(=O)CN2CCN(S(=O)(=O)c3ccccc3)CC2)cc1,i,/,/,/,/
O=C(NCCN1CCOCC1)c1cccc(S(=O)(=O)Nc2ccc(Br)cc2)c1,i,/,/,/,/
CSc1cccc(NC(=O)CSc2ncccc2C(=O)Oc2cccc([N+](=O)[O-])c2)c1,i,i,i,-6,i
CCN1C(=O)/C(=C/c2ccc(N3CCCC3)cc2)NC1=S,i,i,12*,-11,i
COc1ccc(OC)c(NC(=O)CN2C(=O)C(C)N(c3ccc(C)cc3)C2=O)c1 (stereo not drawn),i,/,/,/,/
CCS(=O)(=O)c1ccc(O)c(NC(=O)c2ccc(S(=O)(=O)N3CCCCCC3)cc2)c1,i,/,/,/,/
NC(=O)CN(N=Nc1cccc([N+](=O)[O-])c1)c1cccc([N+](=O)[O-])c1,i,i,i,-7,i
O=C(Oc1c(Br)cc(C(=S)N2CCOCC2)cc1Br)c1ccc(Cl)cc1,i,i,i,2,i
CCOC(=O)c1ccc(NC(=S)Nc2ccccc2)cc1,i,i,i,-14,i
COCCOc1ccc(C(F)(F)F)cc1NC(=O)c1ccc(C(F)(F)F)cc1,i,i,i,-10,i
Cc1nc2sc3c(NCc4ccco4)ncnc3c2c2c1COC(C)(C)C2,i,i,i,-9,i
COc1cc(C(=O)O[C@H]2CC(C)=CC[C@@]3(C)CC[C@@](O)(C(C)C)[C@H]23)ccc1O,i,i,i,-8,i

# Screening data: PubChem BioAssay, Johns Hopkins Ion Channel Center
